Source: PubChem BioAssay
Only some compounds are listed: those with a hit (about 1.6% of all), similar ones and a draw of the others.
TDP2 absorb: blocks human TDP2 phosphodiesterase activity | O95551 | AID 720702 | inhibition, % at 12.8 µM | 0.34% of 370,000 active | recombinant TDP2, T5PNP hydrolysis, p-nitrophenol absorbance 415 nm;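 active means inhibition above the mean of all tested compounds plus 3 SD, set per campaign, cut at about 25% in these data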;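 further: 0% = DMSO with enzyme and 100% = buffer with substrate but no TDP2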
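System: recombinant human TDP2 / Amount: 120 nM TDP2 per well / Also added: 5 mM T5PNP chromogenic substrate / Doses: 12.8 µM single point, 1% DMSO / Incubation: 2 h at 37 °C / Detection: p-Nitrophenol epi absorbance / Evaluation: % inhibition relative to enzyme-containing and enzyme-free wells / Repeats: singlicate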
MBD2 DNA inh: MBD2-methylated oligo binding inhibition | TR-FRET, MBD2 binding to methylated oligonucleotide | AID 686964 | inhibition, % at 4.4 µM | Q9UBB5 | 0.31% of 370,000 active; in the data active means inhibition above about 13%
LEDGF integ inh: blocks HIV-1 LEDGF/p75-dependent DNA integration. TR-FRET IN-LEDGF/p75 DNA integration, Eu/Cy5. 0.64% of 370,000 active. inhibition, % at 3.7 µM;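 active means inhibition above the screen-wide mean plus 3 SD, cut at about 13% in these data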;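 further: signal is the Cy5 over europium emission ratio at 671 and 618 nm; 0% = plate median of compound wells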
UHRF1 MBD2 ctr: human UHRF1 methylated DNA binding inhibitors. Q96T88. UHRF1 binding to methylated oligo, TR-FRET. inhibition, % at 4.4 µM. 0.75% of 370,000 active. AID 687016;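 further: UHRF1 SRA domain binding a hemimethylated CpG hairpin DNA probe; 0% = median of test compound wells and 100% = reference inhibitor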
Target sequence (Q96T88 whole entry, looked up, the tested form may be a part): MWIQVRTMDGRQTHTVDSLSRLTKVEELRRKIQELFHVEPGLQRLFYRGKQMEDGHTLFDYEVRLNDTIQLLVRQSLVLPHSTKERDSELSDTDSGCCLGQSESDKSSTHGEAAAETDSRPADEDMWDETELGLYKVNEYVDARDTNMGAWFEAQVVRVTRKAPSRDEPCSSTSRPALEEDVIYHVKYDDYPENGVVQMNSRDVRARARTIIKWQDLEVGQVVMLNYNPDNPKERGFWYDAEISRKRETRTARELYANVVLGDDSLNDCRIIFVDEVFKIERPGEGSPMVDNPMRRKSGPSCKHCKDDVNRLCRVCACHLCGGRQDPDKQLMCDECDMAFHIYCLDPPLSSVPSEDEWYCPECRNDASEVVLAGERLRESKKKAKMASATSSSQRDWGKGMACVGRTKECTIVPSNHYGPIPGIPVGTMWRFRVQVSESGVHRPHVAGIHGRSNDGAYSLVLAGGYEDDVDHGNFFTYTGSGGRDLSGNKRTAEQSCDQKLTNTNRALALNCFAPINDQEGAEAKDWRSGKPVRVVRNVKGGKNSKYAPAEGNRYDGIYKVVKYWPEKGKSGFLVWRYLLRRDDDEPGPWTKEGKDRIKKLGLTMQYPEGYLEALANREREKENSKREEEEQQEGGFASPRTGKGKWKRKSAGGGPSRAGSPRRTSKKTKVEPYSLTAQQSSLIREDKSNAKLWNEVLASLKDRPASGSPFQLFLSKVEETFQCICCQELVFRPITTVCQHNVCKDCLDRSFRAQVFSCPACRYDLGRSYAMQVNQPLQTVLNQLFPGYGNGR
UHRF1 ctr MBD2: counter-screen for MBD2 inhibitors: human UHRF1 methylated DNA binding inhibitors. shares compounds with MBD2 DNA inh. UHRF1 binding to methylated oligonucleotide, TR-FRET. inhibition, % at 4.4 µM. 25% of 1,000 active;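 further: UHRF1 SRA domain binding a labeled hemimethylated CpG hairpin DNA; 0% = vehicle only and 100% = reference inhibitor with vehicle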
MBD2 confirm: MBD2-DBD methyl-DNA binding inhibition, TR-FRET confirmation | shares compounds with MBD2 DNA inh | TR-FRET MBD2-DBD binding to methylated oligonucleotide | inhibition, % at 4.4 µM | 26% of 1,000 active; in the data active means inhibition above about 14%
* marks the source's active call; other numbers are inactive results; · = not tested or not shown. Unless noted, no stated cut-off is given here; in the data, active means inhibition above about 21%; inactive means the rest.

SMILES	TDP2 absorb	MBD2 DNA inh	LEDGF integ inh	UHRF1 MBD2 ctr	UHRF1 ctr MBD2	MBD2 confirm
CCCc1nc2ccc(C)cn2c1Cc1ccsc1	3	16*	-2	22*	10	7
COCCCNC(=O)C[C@H]1C[C@@]2(C(=O)OC)C(=C[C@H](C(C)(C)C)O[C@@H]2C)N(CCC2=CCCCC2)C1=O	-3	1	-3	0	·	·
Cc1ccc2nc(-c3cccc(Cl)c3)c(Cc3ccsc3)n2c1	2	13*	-1	20	9	5
Cc1cc(C)c(C#N)c(SCC(=O)Nc2ccc(S(=O)(=O)Nc3ncccn3)cc2)n1	-10	18*	0	1	12	3
COC(=O)[C@]12C[C@H](CC(=O)NCCCCc3ccccc3)C(=O)N(Cc3cccc4ccccc34)C1=C[C@H](C(C)C)O[C@@H]2C1CC1	-13	2	4	1	·	·
COC(=O)c1ccc(Oc2ccc3nnc(C)n3n2)cc1	0	13*	-2	8	-1	3
C[C@H](NC(=O)c1cc2c(cn1)[nH]c1ccccc12)C(=O)O	1	42*	-3	1	3	3
O=C(Nc1ccc(Oc2ccsc2C(=O)O)cc1)c1ccccc1	-13	-2	-1	6	·	·
Cc1cc(NS(=O)(=O)c2ccc(NC(=O)CSc3nnc(SCc4ccc(Cl)cc4)s3)cc2)nc(C)n1	-3	7	5	1	·	·
CC(C)(C)c1ccc(C#C[C@@H]2C=C[C@@H](O)[C@@H](COC(=O)NCc3ccccc3)O2)cc1	-3	10	10	15	·	·
Cc1ccc(C(=O)NC2CCS(=O)(=O)C2)cc1S(=O)(=O)N1CCCC1 (stereo not drawn)	9	17*	-5	1	6	1
C/C(=N\NC(=O)c1nc2ccccn2c1C)c1cccc([N+](=O)[O-])c1	8	58*	0	0	4	3
O=C(/C=C/c1cccs1)N1CCC2(CC1)Oc1ccc(Cl)cc1C(=O)C21CC(c2cccnc2)=NO1 (stereo not drawn)	-4	16*	11	-2	6	2
CSc1ccc(CN(C)CC(=O)NC(C)c2ccccc2)cc1 (stereo not drawn)	1	19*	0	-6	9	5
O=C(COC(=O)CNC(=O)c1ccc(Cl)cc1)Nc1ccc(Cl)cc1C(F)(F)F	6	61*	4	1	9	1
COc1ccc(NS(=O)(=O)c2ccc(OC)c(OC)c2)cc1OC	-3	3	0	1	·	·
CCCc1cc(=O)[nH]c2nnc(SCC(=O)Nc3cccc(NC(C)=O)c3)n12	-2	16*	-1	1	5	6
Cc1cccc(Cn2cc(CN3CC(N4CCN(CCOC(=O)c5cc6ccccc6o5)CC4)CS3(=O)=O)nn2)c1 (stereo not drawn)	-2	1	0	9	·	·
O=C(O)c1cc(N2C(=O)CCC2=O)ccc1Cl	9	15*	6	18	4	2
Cc1ccc(CNC(=O)c2ccc(CS(=O)(=O)c3ccccc3C)o2)cc1	-4	33*	2	-3	4	6
O=C(/C=C/c1cccs1)Nc1nc(-c2ccccc2)cs1	6	-1	-1	-1	·	·
O=S(=O)(NCC1CCCO1)c1ccc2oc3ccc(S(=O)(=O)NCC4CCCO4)cc3c2c1 (stereo not drawn)	6	18*	2	-2	12	3
COc1ccccc1C(=O)NC(CCSC)C(=O)NCC(c1cccs1)N(C)C (stereo not drawn)	0	14*	0	3	11	2
C#CCN1CC(N(C)CCOC(=O)c2ccc([N+](=O)[O-])cc2)CS1(=O)=O (stereo not drawn)	-15	4	4	4	·	·
CCOC(=O)N1CCN(C(=O)C[C@@H]2C(=O)N(CCc3ccc(Cl)cc3)/C3=C/CCCCC[C@@]32C(=O)OCC)CC1	0	0	-3	0	·	·
SMILES	TDP2 absorb	MBD2 DNA inh	LEDGF integ inh	UHRF1 MBD2 ctr	UHRF1 ctr MBD2	MBD2 confirm
COc1ccc(N=Cc2ccc[nH]2)cc1	-3	22*	-7	0	7	2
CN1CCCN(C(=O)CN2C(=O)CC(C)(C)S(=O)(=O)c3ccccc32)CC1	10	-6	-1	-1	·	·
O=C(CNc1ccccc1Cl)N/N=C1\CCCc2ccccc21	4	23*	1	2	4	1
COc1cc2c(cc1OC)[C@@H](NC(=O)c1ccncc1)[C@H](C)[C@H]2c1ccccc1	9	-1	0	1	·	·
CCOC(=O)c1[nH]c(=O)[nH]c1CSc1nc(C)cc(C)n1	4	-6	-4	0	·	·
COc1ccc(C(CCN2CCN(c3ccccc3)CC2)c2c(O)cc(OC)cc2OC)cc1 (stereo not drawn)	-6	3	1	-5	·	·
COc1ccc(S(=O)(=O)CCC(=O)N2CCN(c3ccc(C(C)=O)cc3)CC2)cc1	-1	18*	-7	31*	4	1
Fc1ccc(COc2cccc(CNCc3ccncc3)c2)cc1	-3	38*	-7	0	0	1
CCOC(=O)c1[nH]c2ccc(OC)cc2c1NC(=O)c1ccc(OC)c(OC)c1	-12	15*	1	2	6	2
O=C(CCCCn1c(=O)c2ccccc2n(Cc2ccccc2)c1=O)NC1CCN(Cc2ccccc2)CC1	5	13*	-4	27*	4	2
NC(=O)C1=C(N)c2ccccc2C1c1ccccc1 (stereo not drawn)	-5	32*	-5	1	2	1
COc1ccc(/C=C(\C#N)c2nc3ccccc3[nH]2)cc1O	-11	-4	-3	-3	·	·
COC(=O)/C=c1/s/c(=C(/C#N)C(=O)N2CCCCC2)n(-c2ccccc2)c1=O	-3	-2	-2	2	·	·
Cc1cc(C(=O)N2CCN(c3ncccn3)CC2)cs1	10	17*	1	4	-1	5
Brc1ccc(CSc2ccc3nnc(-c4cccnc4)n3n2)cc1	-5	3	4	-3	·	·
CC1(C)CCc2c([nH]c3ccccc3c2=O)O1	3	-3	-3	-1	·	·
Cc1cc(C)c(OCCN2CCCC2)c(Cl)c1	24	-4	2	-2	·	·
O=C1c2cccc(NCCNCCO)c2C(=O)c2cccc(NCCNCCO)c21	4	107*	6	93*	93*	108*
Cc1ccc(Cn2cc(CN3[C@@H](CC(C)C)COc4cc(Br)ccc4S3(=O)=O)nn2)cc1	-5	-1	-2	4	·	·
